From PubChem BioAssay
An excerpt weighted towards active compounds, which were near 2.6% of everything screened.
CHT allo act: allosteric activators of human choline transporter CHT | CHT-expressing cells, membrane potential dye, choline EC20; hits give high values; LV-AA mutant CHT in HEK293 cells | B-score at 10 µM | Q9GZV3 | actives 0.49% (n = 310,000);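 active = initial fluorescence not abnormally high and integrated response B-score, plate-corrected, over 3 SD above library mean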
Target sequence (Q9GZV3 whole entry, looked up): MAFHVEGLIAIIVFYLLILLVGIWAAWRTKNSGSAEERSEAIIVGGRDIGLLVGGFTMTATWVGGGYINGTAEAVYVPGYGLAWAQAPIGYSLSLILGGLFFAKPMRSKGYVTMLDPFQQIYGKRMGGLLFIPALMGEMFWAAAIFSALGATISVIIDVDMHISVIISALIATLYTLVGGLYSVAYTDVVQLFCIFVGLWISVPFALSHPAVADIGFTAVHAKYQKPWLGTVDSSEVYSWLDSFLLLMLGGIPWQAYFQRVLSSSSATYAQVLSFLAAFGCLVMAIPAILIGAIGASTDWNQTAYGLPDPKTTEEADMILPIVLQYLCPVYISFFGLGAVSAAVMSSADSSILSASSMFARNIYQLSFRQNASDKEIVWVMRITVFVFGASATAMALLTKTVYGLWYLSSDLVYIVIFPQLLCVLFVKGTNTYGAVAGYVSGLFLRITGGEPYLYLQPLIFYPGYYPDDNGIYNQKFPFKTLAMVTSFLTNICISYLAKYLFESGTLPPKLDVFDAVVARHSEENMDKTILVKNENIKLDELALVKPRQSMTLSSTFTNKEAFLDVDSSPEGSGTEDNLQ
PolyA inh: blocks polyadenylation in yeast reporter cells; S. cerevisiae SKY197-pL101 polyadenylation reporter, beta-gal luminescence; efflux-impaired pdr1/pdr3 knockout yeast; score 100 = 6 SD above DMSO; activity score, % at 12 µM; actives 0.02% (n = 300,000);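 active = lowest replicate activity score at least 50, where 100 means six control SD above control mean; inconclusive = lowest score under 50 but half or more replicates reach 50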;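 also: yeast exposed to compound for 9 h at 30 °C; higher score means more reporter readthrough which indicates perturbed polyadenylation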
T cruzi repl: blocks replication of Trypanosoma cruzi; actives 1.4% (n = 300,000); T. cruzi beta-gal in NIH3T3, luminescence, 90 h; inhibition, % (no concentration beside the values);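 active = mean inhibition across valid replicates above about 55%, limit read from the data; inconclusive = mean below that limit but half or more replicates reach it; inactive = mean below it, under half of replicates reach it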;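 also: signal also drops with host cell toxicity which is not excluded here; higher percent means less beta-gal luminescence so fewer parasites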
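Incubation – ≥90 h infection period, 3 h prior cell attachment · System – NIH/3T3 fibroblasts plus reporter T. cruzi · Doses – compound pinned at 50 nL/well, DMSO · Read-out basis – percent inhibition of parasite-derived β-gal signal · Signal – luminescent β-galactosidase signal after 60 min lysis · Also added – 5000 T. cruzi trypomastigotes/well · Medium – Low-serum DMEM with 2% FBS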
CHT inh: inhibitors of human choline transporter CHT. CHT-expressing cells, membrane potential dye, choline response; hits give low values. actives 0.86% (n = 310,000). B-score at 10 µM. Q9GZV3. AID 488975;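 active = B-score over 3 SD under the library average, and starting fluorescence ratio not unusually high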;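 also: choline stimulus applied at its EC90 after an EC20 pre-addition; B-score computed on integrated fluorescence ratio after choline addition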
Numbers stand for hits; – = inactive; ? = inconclusive; · = no result given.

SMILES	CHT allo act	PolyA inh	T cruzi repl	CHT inh
CCCCC1CCC(C(=O)OC(C)C(=O)Nc2ccc(NC(C)=O)cc2)CC1 (stereo not given)	–	–	–	–
CCC(Oc1ccc(C)cc1)C(=O)Nc1ccccc1C(=O)N1CCOCC1 (stereo not given)	–	–	–	–
CCOC(=O)c1c(NC(=O)CSc2nc3cc(Cl)ccc3c(=O)n2Cc2ccco2)sc(C(=O)N(C)C)c1C	–	–	61	–
Cc1nn(C)cc1CN1CCCC(C(=O)c2ccc(-c3ccccc3)cc2)C1 (stereo not given)	–	–	62	–
CCC(=O)NC(c1cccs1)c1ccc2cccnc2c1O (stereo not given)	–	–	78	–
C=CCn1c(NC(=O)c2ccco2)nc2ccccc21	–	–	–	–
CCN1/C(=C/C=C/c2oc3ccc(-c4ccccc4)cc3[n+]2CC)Oc2ccc(-c3ccccc3)cc21	–	–	90	–
Nc1nc(-c2ccccn2)nc(N)c1Cc1c(F)cccc1Cl	–	–	57	–
CN1CCN(c2nnc(-c3ccc(F)cc3)c3ccccc23)CC1	–	–	–	–
CCc1ccc(CN(C)CCc2ccccn2)cc1	–	–	63.2	–
CCCOc1ccc(NCC(=O)Nc2ccc(C)cc2C)cc1	–	–	76	–
COc1ccc(CN(C)CCc2ccccn2)cc1OC	–	–	·	–
COc1ccc(N2CCc3c(C)nc4c(OC)cc(OC)cc4c32)c(OC)c1	–	–	58	–
Cn1nnc2cc(C(=O)Nc3ccccc3F)ccc21	–	–	–	–
c1ccc(N2CCN(c3nc(-c4cccs4)nc4ccccc34)CC2)cc1	–	–	–	–
Cn1c(N)c(C(=O)COC(=O)c2ccc([N+](=O)[O-])o2)c(=O)n(C)c1=O	–	–	–	–
CCOC(=O)C1=C(c2ccccc2)NC(SCC(=O)Nc2ccc(C)cc2)=C(C#N)C1c1ccco1 (stereo not given)	–	–	65	–
O=C(Nc1ccccc1C(=O)O)c1cc(S(=O)(=O)N2CCCCC2)c(Cl)cc1Cl	–	–	58	–
COC(=O)C[C@H]1c2cc(C(F)(F)F)ccc2S(=O)(=O)N1C(C)(C)C	–	–	–	–
Clc1ccc(OCc2nc(-c3ccccn3)no2)c(Br)c1	–	–	–	–
COc1ccc(N(CC(=O)NCc2ccco2)C(=O)CCC(=O)Nc2nccs2)c(OC)c1	–	–	–	–
COc1ccc(Nc2nc(-c3ccccc3)nc3ccccc23)c(OC)c1	–	–	65	–
N#Cc1ccc(COC(=O)CC(NC(N)=O)c2ccc(Cl)cc2)cc1 (stereo not given)	–	–	–	–
COC(=O)c1ccc(COc2ccc(/C=N/NC(N)=S)cc2)o1	–	–	55	–
CCOc1ccc2oc(=O)cc(CN3CCN(C(=O)c4ccco4)CC3)c2c1	–	–	–	–
SMILES	CHT allo act	PolyA inh	T cruzi repl	CHT inh
CC(=O)Nc1ccc(S(=O)(=O)Nc2cccc(NC(=O)c3ccco3)c2)cc1	–	–	–	–
C/C(=N\NC(=S)Nc1ccccc1C)c1cc2ccccc2o1	–	–	59	–
Cc1ccc(NC(=O)COc2ccccc2CNC(C)(C)CC(C)(C)C)cc1	–	–	61	–
Cc1cc(N2CCN(S(=O)(=O)c3ccc(Cl)cc3)CC2)c2ccccc2n1	–	–	–	–
O=C(Nc1cc2c3c(c1)C1CCCC1CN3CC1CCCC21)c1ccccc1 (stereo not given)	–	–	60.4	–
COc1ccccc1Cn1c(=S)[nH]c2cc(C(=O)NCC(OC)OC)ccc2c1=O	–	–	–	–
O=[N+]([O-])c1nn(-c2ccc3c(c2)OCCO3)n(O)c1=NCCCO	–	–	77	–
Cc1ccc2oc(Nc3nc(-c4ccccc4)cc(=O)[nH]3)nc2c1	·	–	75	·
COc1cccc(/C=N/NC(=O)NC23CC4CC(CC(C4)C2)C3)c1O	–	–	–	–
Cc1c(O)ccc2c(CN3CCN(Cc4ccccc4)CC3)cc(=O)oc12	–	–	56	–
CC(=O)N/N=C\c1cccc(OC/C=C/c2ccccc2)c1	–	·	·	–
Oc1ccc(CN2CCCCC2)c2cccnc12	–	–	68	–
CC(C)n1c(SCC(=O)N2CCN(C(=O)c3ccco3)CC2)nc2c1c(=O)n(C)c(=O)n2C	–	–	–	–
Cc1ccc(CNC(=O)COc2ccc(S(=O)(=O)N3CCOCC3)cc2)cc1	–	–	–	–
CCN(CC)CCNC(=S)Nc1ccc2nc(N3CCCC3)cc(C)c2c1	–	–	–	–
